The record followed here is ChEMBL document CHEMBL1142858, “Conformationally constrained analogues of diacylglycerol (DAG). 27. Modulation of membrane translocation of protein kinase C (PKC) isozymes alpha and delta by diacylglycerol lactones (DAG-lactones) containing rigid-rod acyl groups” (J Med Chem, 2007).

pEC50, pKi: −log10 of the molar value. The source made the active and inactive calls. The rule behind the calls is not given here.

Experiment [1] relates to U-937. The experiment in a line: Induction of attachment of U937 cells after 48 hrs. Type of experiment: functional, cell-based. The conditions noted are these: Homo sapiens; for pEC50: U-937, 48 h. Summed up: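 U937 monocytes in RPMI-1640 with 10% FBS are plated at 1 × 10⁵ cells/mL and exposed (final DMSO 0.1%) for 48 h. Non-attached cells and attached cells (after trypsinization) are counted on a Coulter counter. Attached cells are expressed as % of total cells. Mean ± SEM of three independent experiments.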

The test system of the next experiment is LNCaP. The experiment in a line: Stimulation of ERK phosphorylation in LNCaP cells at 10 uM after 30 min relative to PMA. The settings on record: Homo sapiens. It counts as cell-based. Summed up: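 LNCaP prostate cells in RPMI-1640 with 10% FBS are plated at about 60% confluency and treated 24 h later for 15 or 30 min. Cells are PBS-washed and lysed, and lysates go through 10% SDS-PAGE and immunoblotting with anti-phosphoERK. Phospho-ERK band intensity is expressed relative to 100 nM PMA (= 100%).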

The target of experiment [2] is Protein kinase C alpha type (Homo sapiens, UniProt P17252). The experiment in a line: Displacement of [3H]PDBu from PKCalpha. Summed up: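 Competition with [3H]PDBu for binding to recombinant single isozyme PKC alpha in the presence of phosphatidylserine. ID50 is taken from a least-squares fit of a sigmoidal competition curve. Ki = ID50/(1 + L/Kd), where L is free [3H]PDBu at the ID50 and Kd is the [3H]PDBu dissociation constant. Mean ± standard error, three determinations.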
(In general: Displacement assays read how much labelled ligand stays bound in the presence of the test substance.)

A short description of experiment [3]: Inhibition of cell proliferation in WEHI231 cell line after 48 hrs. It counts as functional, cell-based. The conditions noted are these: Mus musculus, WEHI231, 48 h. Summed up: (§1)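 WEHI-231 cells in DMEM with 10% FBS and 50 µM β-mercaptoethanol are plated at 1 × 10⁵ viable cells/mL and dosed 24 h later (final DMSO 0.1%) for 48 h. Cells are triturated to single-cell suspension and counted on a Coulter counter. Counts are given as % of the DMSO control. Mean ± SEM of three independent experiments.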

Experiment [4] in a line: Induction of IL6 secretion in WEHI231 cells at 30 uM after 6 hrs relative to 10 uM PMA. It counts as functional, Mus musculus. The conditions noted are these: in the assay text read “10 nM PMA” for “10 uM PMA”. The gist of the method: (§2)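 WEHI-231 cells are grown in DMEM with 10% FBS and 50 µM β-mercaptoethanol. They are plated at 1 × 10⁵ viable cells/mL and dosed 24 h later (final DMSO 0.1%) for 6 or 24 h. IL-6 in the supernatant is measured by ELISA, one measurement per experiment. It is expressed as % of IL-6 induced by 10 nM PMA at 6 h.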

Experiment [5] is described as follows: Induction of IL6 secretion in WEHI231 cells at 30 uM after 24 hrs relative to 10 uM PMA. It counts as functional, Mus musculus. The conditions noted are these: in the assay text read “10 nM PMA” for “10 uM PMA”. Summed up:
as §2

The subject of experiment [6] is CHO. As to the kind of experiment: Translocation of PKCalpha from cytosol to membrane in CHO cells. The conditions noted are these: Cricetulus griseus. It counts as functional, cell-based. Summed up:
(§3)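 CHO cells in F12-K with 10% FBS are transfected with GFP-tagged PKC alpha or PKC delta. Live cells are imaged by confocal microscopy with 488 nm excitation, time-lapse every 30 s. Redistribution from cytosol to plasma and internal membranes is followed before and after ligand addition at 10 or 20 µM, over up to about 120 min. Three independent experiments.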

Experiment [7] in a line: Stimulation of ERK phosphorylation in LNCaP cells after 30 min. Type of experiment: functional, cell-based. The settings on record: Homo sapiens, 0.5 h. Summed up: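 LNCaP prostate cells in RPMI-1640 with 10% FBS, plated at about 60% confluency and treated 24 h later with a range of concentrations for 15 or 30 min. Cells were washed with PBS and total lysates run on 10% SDS-PAGE, blotted and probed with anti-phosphoERK. Band intensity was expressed relative to 100 nM PMA (= 100%). Approximate EC50 was read from the graph; mean ± SEM of three experiments.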

In experiment [8] the test system is CHO. As to the kind of experiment: Translocation of PKCdelta from cytosol to membrane in CHO cells. The conditions noted are these: Cricetulus griseus. It counts as functional, cell-based. Summed up:
as §3

In experiment [9] the test system is CHO. As to the kind of experiment: Translocation of PKCalpha from cytosol to membrane in CHO cells at 20 uM after 120 mins. It counts as functional, cell-based. The conditions noted are these: Cricetulus griseus. Summed up:
as §3

The subject of experiment [10] is U-937. As to the kind of experiment: Reduction of PMA-induced attachment of U937 cells at 30 uM after 48 hrs. Type of experiment: functional, cell-based. The conditions noted are these: Homo sapiens.
Experiment [11] is described as follows: Inhibition of cell proliferation in WEHI231 cell line at 10 uM after 48 hrs. It counts as functional. The conditions noted are these: Mus musculus, WEHI231, 48 h. The gist of the method:
as §1

In experiment [12] the test system is CHO. The experiment in a line: Translocation of PKC from cytosol to membrane in CHO cells. It counts as functional, cell-based. The conditions noted are these: Cricetulus griseus. Summed up: as §3

The term pEC50 denotes the negative decadic logarithm of the EC50, by convention in mol/L. Low readings indicate a large EC50, high ones a small EC50. For orientation: pKi means −log10 of the Ki, conventionally taken in molar units. Regarding `COC(=O)CCCCCCCCCCCCCCCOc1ccc(C#Cc2ccc(C#Cc3ccc(C(=O)OCC4(CO)CC(=C(C)C)C(=O)O4)cc3)cc2)cc1` (centres undefined), the pEC50 in the experiment on U-937 [1] is 6.00; in experiment [3] it was 5.52. The outcome with LNCaP was Active. Also, the pKi in experiment [2] is 7.28.

As for `CCCCCCCCCC(=O)OCC1(CO)CC(=C(C)C)C(=O)O1` (centres undefined), the result with U-937 [1] was inactive. Moreover, the pKi in [2] was 7.80. For the same molecule, the Activity is on record as 80% in experiment [4] and 25% in [5]. The result with CHO [6] and with CHO [8] was Active. In experiment [7], this molecule showed a pEC50 of 5.52.

Turning to `C#Cc1ccc(C#Cc2ccc(C#Cc3ccc(C(=O)OCC4(CO)CC(=C(C)C)C(=O)O4)cc3)cc2)cc1` (centres undefined), the results for the pEC50 (in the experiment with U-937 [1]; in experiment [3]) were 6.60 and 6.40, respectively. For the same molecule, the outcome in the experiment on CHO [9] and with U-937 [10] was Active. Besides, in experiment [2], the pKi is 7.94.

In experiment [2], `C#Cc1ccc(C#Cc2ccc(C(=O)OCC3(CO)CC(=C(C)C)C(=O)O3)cc2)cc1` (centres undefined) gave a pKi of 8.28. For the same molecule, the pEC50 is 5.52 in [3] and 6.40 in experiment [7]. The outcome in the experiment on CHO [6] and in the experiment with CHO [8] was Active.

In the case of `COc1ccc(C#Cc2ccc(C#Cc3ccc(C(=O)OCC4(CO)CC(=C(C)C)C(=O)O4)cc3)cc2)cc1` (centres undefined), the pEC50 in the experiment with U-937 [1] was 6.59; in experiment [3], 6.37. In addition, the pKi in [2] is 8.23.

In turn, `COC(=O)COc1ccc(C#Cc2ccc(C#Cc3ccc(C(=O)OCC4(CO)CC(=C(C)C)C(=O)O4)cc3)cc2)cc1` (centres undefined) gave a pKi in experiment [2] of 7.80.

`CCCCCCCCCCCCCC(=O)O[C@@H]1[C@@H](C)[C@@]2(O)[C@@H](C=C(CO)C[C@]3(O)C(=O)C(C)=C[C@@H]23)[C@@H]2C(C)(C)[C@]12OC(C)=O` [PHORBOL MYRISTATE ACETATE]: the pEC50 in the experiment on U-937 [1] was 9.35; in [3] it was 9.07.

Turning to `COC(=O)COc1ccc(C#Cc2ccc(C#Cc3ccc(C#Cc4ccc(C(=O)OCC5(CO)CC(=C(C)C)C(=O)O5)cc4)cc3)cc2)cc1` (centres undefined), in experiment [2], the pKi was 6.90.

For orientation: inhibition means the drop in the measured response relative to a control, in per cent. Low readings indicate little suppression, high ones strong suppression. `CC(C)=C1CC(CO)(COC(=O)c2ccc(C#Cc3ccc(C#Cc4ccc(OCCOCCOCCOC(=O)N(CC(=O)OC(C)(C)C)CC(=O)OC(C)(C)C)cc4)cc3)cc2)OC1=O` (centres undefined): in the experiment on U-937 [1], the outcome was Active. This molecule gave a pKi in experiment [2] of 7.74. The molecule further came in with an inhibition at 10 µM in experiment [11] of 35%.

On to `CC(C)=C1CC(CO)(COC(=O)c2ccc(C#Cc3ccc(C#Cc4ccc(OCCOCCOCCOC(=O)N(CC(=O)O)CC(=O)O)cc4)cc3)cc2)OC1=O` (centres undefined), for which, in experiment [2], the pKi was 5.86. Further, the result in the experiment on CHO [12] was Active.

Take `CC(C)=C1CC(CO)(COC(=O)c2ccc(C#Cc3ccc(C#Cc4ccc(OCCOCCOCCN(CC(=O)OC(C)(C)C)CC(=O)OC(C)(C)C)cc4)cc3)cc2)OC1=O` (centres undefined): in [2], the pKi is 6.95.
